From ChEMBL document CHEMBL1148762, “Lysosome and HER3 (ErbB3) selective anticancer agent kahalalide F: semisynthetic modifications and antifungal lead-exploration studies” (J Med Chem, 2007)
In brackets after ≈: the same amount, converted by molar mass. Activity calls are given as the source filed them. The calls are words filed in the database; no cut-off is given here.

Assays:
Candida albicans = test: Antimicrobial activity against Candida albicans ATCC 90028; assay type: functional, organism-based
[1] = test system: Mycobacterium intracellulare; test: Antimicrobial activity against Mycobacterium intracellular ATCC 23068; assay type: functional, organism-based
Aspergillus fumigatus = test: Antimicrobial activity against Aspergillus fumigatus ATCC 90906; assay type: functional, organism-based
Cryptococcus neoformans = test: Antimicrobial activity against Cryptococcus neoformans ATCC 90113; assay type: functional, organism-based
Leishmania donovani = test: Antiparasitic activity against Leishmania donovani; assay type: functional, organism-based
Fusarium proliferatum [2] = test: Fungistatic activity against Fusarium proliferatum at 30 uM after 72 hrs by microtiter plate assay; assay type: functional, organism-based
Method in brief: (§1)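 Conidia come from 7-day potato dextrose agar cultures, filtered and set photometrically (625 nm) to 3 × 10^5 conidia/mL. They are exposed to compound at 30 µM in 96-well microdilution broth at 24 ± 1 °C under a 12 h photoperiod. After 72 h, 20 µL per well is subcultured on drug-free potato dextrose agar at 28 °C for 3 days. No regrowth is scored fungicidal; regrowth is scored fungistatic.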

Fusarium oxysporum [3] = test: Fungistatic activity against Fusarium oxysporum at 30 uM after 72 hrs by microtiter plate assay; assay type: functional, organism-based; method in brief: as §1
Fusarium solani [4] = test: Fungicidal activity against Fusarium solani at 30 uM after 72 hrs by microtiter assay; assay type: functional, organism-based
Method in brief: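 After 72 h of microtiter broth exposure at 30 µM, 20 µL from each well was plated onto compound-free potato dextrose agar and incubated 3 days at 28 °C. No regrowth was scored fungicidal; regrowth was scored fungistatic.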

Fusarium oxysporum [5] = test: Antimicrobial activity against Fusarium oxysporum at 0.3 uM after 48 hrs by microtiter assay; assay type: functional
Method in brief: (§2)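 96-well microdilution broth assay with conidia (3 × 10^5 conidia/mL, harvested from 7-day PDA cultures and filtered) against F. oxysporum, F. proliferatum and F. solani at 0.3, 3 and 30 µM. Plates were held at 24 ± 1 °C under a 12 h photoperiod. Growth was read at 620 nm at 24, 48 and 72 h and reported as percent inhibition from mean absorbance with standard error.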

Fusarium solani [6] = test: Antimicrobial activity against Fusarium solani at 0.3 uM after 48 hrs by microtiter assay; assay type: functional; method in brief: as §2
Fusarium oxysporum [7] = test: Antimicrobial activity against Fusarium oxysporum at 30 uM after 48 hrs by microtiter assay; assay type: functional; method in brief: as §2
RPMI-8226 = test: Cytotoxicity against human RPMI8226 cells; assay type: functional
Method in brief: (§3)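 NCI Developmental Therapeutics Program cell panel. GI50 is the concentration that reduces growth of treated cells to half that of untreated controls. TGI is the concentration that completely halts growth.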

ACHN = test: Cytotoxicity against human ACHN cells; assay type: functional; method in brief: as §3
SK-OV-3 = test: Cytotoxicity against human SK-OV3 cells; assay type: functional; method in brief: as §3
Fusarium proliferatum [8] = test: Antimicrobial activity against Fusarium proliferatum at 0.3 uM after 72 hrs by microtiter assay; assay type: functional; method in brief: as §2
HT-29 = test: Cytotoxicity against human HT29 cells; assay type: functional; method in brief: as §3
Fusarium proliferatum [9] = test: Antimicrobial activity against Fusarium proliferatum at 30 uM after 48 hrs by microtiter assay; assay type: functional; method in brief: as §2
Fusarium oxysporum [10] = test: Antimicrobial activity against Fusarium oxysporum at 3 uM after 48 hrs by microtiter assay; assay type: functional; method in brief: as §2
Fusarium solani [11] = test: Antimicrobial activity against Fusarium solani at 0.3 uM after 72 hrs by microtiter assay; assay type: functional; method in brief: as §2
DU-145 = test: Cytotoxicity against human DU145 cells; assay type: functional; method in brief: as §3
HCT-15 = test: Cytotoxicity against human HCT15 cells; assay type: functional; method in brief: as §3
Hs-578T = test: Cytotoxicity against human HS578T cells; assay type: functional; method in brief: as §3
A549 = test: Cytotoxicity against human A549 cells; assay type: functional; method in brief: as §3
PC-3 = test: Cytotoxicity against human PC3 cells; assay type: functional; method in brief: as §3
Fusarium solani [12] = test: Antimicrobial activity against Fusarium solani at 3 uM after 48 hrs by microtiter assay; assay type: functional; method in brief: as §2
KM12 = test: Cytotoxicity against human KM12 cells; assay type: functional; method in brief: as §3
HCC 2998 = test: Cytotoxicity against human HCC2998 cells; assay type: functional; method in brief: as §3
Fusarium oxysporum [13] = test: Antimicrobial activity against Fusarium oxysporum at 3 uM after 72 hrs by microtiter assay; assay type: functional; method in brief: as §2
Fusarium oxysporum [14] = test: Antimicrobial activity against Fusarium oxysporum at 30 uM after 72 hrs by microtiter assay; assay type: functional; method in brief: as §2
NCI-H322M = test: Cytotoxicity against human NCI-H322M cells; assay type: functional; method in brief: as §3
Fusarium solani [15] = test: Antimicrobial activity against Fusarium solani at 30 uM after 72 hrs by microtiter assay; assay type: functional; method in brief: as §2
Fusarium proliferatum [16] = test: Antimicrobial activity against Fusarium proliferatum at 30 uM after 72 hrs by microtiter assay; assay type: functional; method in brief: as §2
Fusarium solani [17] = test: Antimicrobial activity against Fusarium solani at 30 uM after 48 hrs by microtiter assay; assay type: functional; method in brief: as §2
Fusarium proliferatum [18] = test: Antimicrobial activity against Fusarium proliferatum at 3 uM after 48 hrs by microtiter assay; assay type: functional; method in brief: as §2
UACC-257 = test: Cytotoxicity against human UACC257 cells; assay type: functional; method in brief: as §3
Fusarium oxysporum [19] = test: Antimicrobial activity against Fusarium oxysporum at 0.3 uM after 72 hrs by microtiter assay; assay type: functional; method in brief: as §2
Fusarium solani [20] = test: Antimicrobial activity against Fusarium solani at 3 uM after 72 hrs by microtiter assay; assay type: functional; method in brief: as §2
[21] = test system: Mycobacterium tuberculosis; test: Antibacterial activity against Mycobacterium tuberculosis H37Rv at 16 ug/mL by micro plate alamar blue assay; assay type: functional
Method in brief: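 M. tuberculosis H37Rv ATCC 27294 grown in BACTEC 12B medium; microplate Alamar blue assay (MABA). Primary screen at a single concentration of 16 µg/mL, read as percent inhibition.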

SNB-75 = test: Cytotoxicity against human SNB75 cells; assay type: functional; method in brief: as §3
Fusarium proliferatum [22] = test: Antimicrobial activity against Fusarium proliferatum at 3 uM after 72 hrs by microtiter assay; assay type: functional; method in brief: as §2
COLO 205 = test: Cytotoxicity against human COLO205 cells; assay type: functional; method in brief: as §3
Fusarium proliferatum [23] = test: Antimicrobial activity against Fusarium proliferatum at 0.3 uM after 48 hrs by microtiter assay; assay type: functional; method in brief: as §2
[24] = test system: Mycobacterium tuberculosis; test: Antibacterial activity against Mycobacterium tuberculosis H37Rv by micro plate alamar blue assay; assay type: functional

## C/C=C1\NC(=O)[C@H](Cc2ccccc2)NC(=O)[C@@H](C(C)C)NC(=O)[C@@H]([C@@H](C)CC)NC(=O)[C@H](NC(=O)[C@H](NC(=O)[C@H](CCCNCCCCCC)NC(=O)[C@H]2CCCN2C(=O)[C@H](NC(=O)[C@@H](NC(=O)[C@@H](NC(=O)[C@H](NC(=O)CCCC(C)C)C(C)C)[C@@H](C)O)C(C)C)C(C)C)[C@@H](C)CC)[C@@H](C)OC(=O)[C@H](C(C)C)NC1=O [listing 1 of 2 here]
Candida albicans
  IC50: 5690 nM
[1]
  IC50: > 20000 nM
Aspergillus fumigatus
  IC50: 3120 nM
Cryptococcus neoformans
  IC50: 1930 nM
Leishmania donovani
  IC50: 17 µg/mL (≈ 10.9 µM)

## C/C=C1\NC(=O)[C@H](Cc2ccccc2)NC(=O)[C@@H](C(C)C)NC(=O)[C@@H]([C@@H](C)CC)NC(=O)[C@H](NC(=O)[C@H](NC(=O)[C@H](CCCNCc2ccc(F)cc2)NC(=O)[C@H]2CCCN2C(=O)[C@@H](NC(=O)[C@H](NC(=O)[C@H](NC(=O)[C@@H](NC(=O)CCCC(C)C)C(C)C)[C@H](C)O)C(C)C)C(C)C)[C@@H](C)CC)[C@@H](C)OC(=O)[C@H](C(C)C)NC1=O
Fusarium proliferatum [2]
  Activity: Active
Fusarium oxysporum [3]
  Activity: Active
Fusarium solani [4]
  Activity: Active

## C/C=C1\NC(=O)[C@H](Cc2ccccc2)NC(=O)[C@@H](C(C)C)NC(=O)[C@@H]([C@@H](C)CC)NC(=O)[C@H](NC(=O)[C@H](NC(=O)[C@H](CCCNCc2ccncc2)NC(=O)[C@H]2CCCN2C(=O)[C@H](NC(=O)[C@@H](NC(=O)[C@@H](NC(=O)[C@H](NC(=O)CCCC(C)C)C(C)C)[C@@H](C)O)C(C)C)C(C)C)[C@@H](C)CC)[C@@H](C)OC(=O)[C@H](C(C)C)NC1=O
Fusarium oxysporum [5]
  inhibition at 0.3 µM: 0%
Fusarium solani [6]
  inhibition at 0.3 µM: 0%
Fusarium oxysporum [7]
  inhibition at 30 µM: 98.2%
RPMI-8226
  GI50: 638 nM
  TGI: 1890 nM
ACHN
  GI50: 1280 nM
  TGI: 2320 nM
Candida albicans
  MFC: > 20 µM
  MIC: > 20 µM
SK-OV-3
  GI50: 374 nM
  TGI: 1360 nM
Fusarium proliferatum [8]
  inhibition at 0.3 µM: 0%
HT-29
  GI50: 279 nM
Fusarium proliferatum [9]
  inhibition at 30 µM: 99.1%
Fusarium oxysporum [10]
  inhibition at 3 µM: 0%
Fusarium solani [11]
  inhibition at 0.3 µM: 0%
[1]
  MBC: > 20 µM
  MIC: > 20 µM
DU-145
  GI50: 124 nM
  TGI: 266 nM
Aspergillus fumigatus
  MFC: 20 µM (≈ 31.4 µg/mL)
  MIC: 10 µM (≈ 15.7 µg/mL)
HCT-15
  GI50: 492 nM
  TGI: 1560 nM
Cryptococcus neoformans
  MFC: 5 µM (≈ 7.85 µg/mL)
  MIC: 5 µM (≈ 7.85 µg/mL)
Hs-578T
  GI50: 162 nM
  TGI: 444 nM
A549
  GI50: 189 nM
  TGI: 425 nM
PC-3
  GI50: 267 nM
  TGI: 973 nM
Fusarium solani [12]
  inhibition at 3 µM: 0%
KM12
  GI50: 152 nM
HCC 2998
  GI50: 236 nM
  TGI: 732 nM
Fusarium oxysporum [13]
  inhibition at 3 µM: 0%
Fusarium oxysporum [14]
  inhibition at 30 µM: 91.2%
NCI-H322M
  GI50: 131 nM
  TGI: 238 nM
Fusarium solani [15]
  inhibition at 30 µM: 97.5%
Fusarium proliferatum [16]
  inhibition at 30 µM: 95.3%
Fusarium solani [17]
  inhibition at 30 µM: 99.2%
Fusarium proliferatum [18]
  inhibition at 3 µM: 0%
UACC-257
  GI50: 1310 nM
  TGI: 2430 nM
Fusarium oxysporum [19]
  inhibition at 0.3 µM: 0%
Fusarium solani [20]
  inhibition at 3 µM: 0%
[21]
  inhibition at 16 µg/mL: 24%
SNB-75
  GI50: 1290 nM
  TGI: 2610 nM
Fusarium proliferatum [22]
  inhibition at 3 µM: 0%
COLO 205
  GI50: 618 nM
Fusarium proliferatum [23]
  inhibition at 0.3 µM: 0%

## C/C=C1\NC(=O)[C@H](Cc2ccccc2)NC(=O)[C@@H](C(C)C)NC(=O)[C@@H]([C@@H](C)CC)NC(=O)[C@H](NC(=O)[C@H](NC(=O)[C@H](CCCNCCCCCC)NC(=O)[C@H]2CCCN2C(=O)[C@H](NC(=O)[C@@H](NC(=O)[C@@H](NC(=O)[C@H](NC(=O)CCCC(C)C)C(C)C)[C@@H](C)O)C(C)C)C(C)C)[C@@H](C)CC)[C@@H](C)OC(=O)[C@H](C(C)C)NC1=O [listing 2 of 2 here]
Fusarium oxysporum [5]
  inhibition at 0.3 µM: 0%
Fusarium solani [6]
  inhibition at 0.3 µM: 0%
Fusarium oxysporum [7]
  inhibition at 30 µM: 93.6%
Candida albicans
  MFC: 20 µM (≈ 31.2 µg/mL)
  MIC: 20 µM (≈ 31.2 µg/mL)
Fusarium proliferatum [8]
  inhibition at 0.3 µM: 0%
[24]
  MIC: > 16 µg/mL
Fusarium proliferatum [9]
  inhibition at 30 µM: 95.3%
Fusarium oxysporum [10]
  inhibition at 3 µM: 0%
Fusarium solani [11]
  inhibition at 0.3 µM: 0%
[1]
  MBC: > 20 µM
  MIC: > 20 µM
Aspergillus fumigatus
  MFC: 20 µM (≈ 31.2 µg/mL)
  MIC: 10 µM (≈ 15.6 µg/mL)
Cryptococcus neoformans
  MFC: 10 µM (≈ 15.6 µg/mL)
  MIC: 5 µM (≈ 7.81 µg/mL)
Fusarium solani [12]
  inhibition at 3 µM: 0%
Fusarium oxysporum [13]
  inhibition at 3 µM: 0%
Fusarium oxysporum [14]
  inhibition at 30 µM: 89%
Fusarium solani [15]
  inhibition at 30 µM: 94.7%
Fusarium proliferatum [16]
  inhibition at 30 µM: 92.8%
Fusarium solani [17]
  inhibition at 30 µM: 94.3%
Fusarium proliferatum [18]
  inhibition at 3 µM: 0%
Leishmania donovani
  IC90: 34 µg/mL (≈ 21.8 µM)
Fusarium oxysporum [19]
  inhibition at 0.3 µM: 0%
Fusarium solani [20]
  inhibition at 3 µM: 0%
[21]
  inhibition at 16 µg/mL: 88%
Fusarium proliferatum [22]
  inhibition at 3 µM: 0%
Fusarium proliferatum [23]
  inhibition at 0.3 µM: 0%
